Experimental data published in ChEMBL document CHEMBL5247650, “New Dual Inhibitors of Bacterial Topoisomerases with Broad-Spectrum Antibacterial Activity and In Vivo Efficacy against Vancomycin-Intermediate Staphylococcus aureus” (J Med Chem, 2023).
In brackets after ≈: the same amount, converted by molar mass. Activity calls are given as the source filed them. No cut-off for these calls is given here.

Tests used:
[1] = Plasma protein binding in CD-1 mouse assessed as unbound fraction at 5 uM incubated for 4 hrs by equilibrium dialysis method; type: ADME, cell-free
How it was run: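 Equilibrium dialysis in pooled male CD-1 mouse plasma. Compound at 5 μM (0.5% DMSO), two replicates, 4 h at 37 °C, sampled at 0 min and 4 h. Buffer and plasma aliquots were matrix-matched, quenched with acetonitrile/methanol (2:1) containing internal standard, and analysed by LC–MS/MS. Caffeine, verapamil and nicardipine served as binding controls.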

Enterobacter cloacae = assay: Antibacterial activity against Enterobacter cloacae subsp. cloacae ATCC 13047 assessed as bacterial growth inhibition incubated for 18 hrs by microplate reader based analysis; type: functional
Acinetobacter baumannii [2] = assay: Antibacterial activity against clinical isolate Acinetobacter baumannii assessed as bacterial growth inhibition at 4 ug/ml by CLSI based broth microdilution method relative to control; type: functional, organism-based; settings: dose 4.0 µg/ml
How it was run: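 Hungarian clinical isolates and control strains were tested by the same CLSI broth microdilution procedure (MHBII, OD600 read-out after 18 h at 37 °C), run in 384-well plates.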

[3] = Inhibition of Escherichia coli DNA topoisomerase 4 relaxation
Pseudomonas aeruginosa = assay: Antibacterial activity against Pseudomonas aeruginosa ATCC 27853 assessed as bacterial growth inhibition incubated for 18 hrs by microplate reader based analysis; type: functional
Escherichia coli = assay: Antibacterial activity against Escherichia coli ATCC 25922 assessed as bacterial growth inhibition incubated for 18 hrs by microplate reader based analysis; type: functional
Acinetobacter baumannii [4] = assay: Antibacterial activity against Acinetobacter baumannii ATCC 17978 assessed as bacterial growth inhibition incubated for 18 hrs by microplate reader based analysis; type: functional
Enterococcus faecium = assay: Antibacterial activity against Enterococcus faecium ATCC 700221 assessed as bacterial growth inhibition incubated for 18 hrs by microplate reader based analysis; type: functional
Enterococcus faecalis = assay: Antibacterial activity against Enterococcus faecalis ATCC 29212 assessed as bacterial growth inhibition incubated for 18 hrs by microplate reader based analysis; type: functional
Staphylococcus aureus [5] = assay: Antibacterial activity against Staphylococcus aureus ATCC 29213 assessed as bacterial growth inhibition incubated for 18 hrs by microplate reader based analysis; type: functional
Staphylococcus aureus [6] = assay: Antibacterial activity against Methicillin-resistant Staphylococcus aureus ATCC 43300 assessed as bacterial growth inhibition incubated for 18 hrs by microplate reader based analysis; type: functional
How it was run: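 Cation-adjusted Mueller Hinton broth II; strains grown overnight on agar then broth at 37 °C. Two-fold 12-step serial dilutions from DMSO stocks (final DMSO at most 0.64%), 5 × 10^4 cells per well, three parallel replicates, 37 °C with 150 rpm shaking for 18 h.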

Staphylococcus aureus [7] = assay: Antibacterial activity against Vancomycin-intermediate Staphylococcus aureus ATCC 700699 assessed as bacterial growth inhibition incubated for 18 hrs by microplate reader based analysis; type: functional
Klebsiella pneumoniae = assay: Antibacterial activity against Klebsiella pneumoniae ATCC 10031 assessed as bacterial growth inhibition incubated for 18 hrs by microplate reader based analysis; type: functional
Topoisomerase IV = Topoisomerase IV (Staphylococcus aureus, UniProt P0C1S7+P0C1U9); assay: Inhibition of Staphylococcus aureus topoisomerase 4 decatenation incubated for 30 mins in presence of ATP by ethidium bromide staining based analysis; type: protein-complex assay
[8] = Inhibition of Pseudomonas aeruginosa topoisomerase 4 decatenation incubated for 30 mins in presence of ATP by ethidium bromide staining based analysis
[9] = Inhibition of Acinetobacter baumannii topoisomerase 4 decatenation incubated for 30 mins in presence of ATP by ethidium bromide staining based analysis
[10] = Genotoxicity in CHO-K1 cells up to 50 uM incubated for 24 hrs in presence of rat liver S9 fraction by micronucleus test; type: toxicity, subcellular, Cricetulus griseus; settings: chinese hamster, s9, 24 h
[11] = Hemolytic activity in human RBC assessed as hemolysis at 100 uM incubated for 45 mins under shaking condition by spectrophotometer analysis; type: toxicity, cell-based; settings: erythrocyte
[12] = target: Sodium channel protein type 5 subunit alpha (Homo sapiens, UniProt Q14524); assay: Inhibition of Nav1.5 ion channel (unknown origin) expressed in CHO cells at 10 microM by patch-clamp method; type: cell-based
[13] = target: T1, Voltage-gated inwardly rectifying potassium channel KCNH2 (Homo sapiens, UniProt Q12809); assay: Inhibition of hERG potassium ion channel expressed in CHO cells at 50 microM by patch-clamp method; type: toxicity, cell-based
[14] = Genotoxicity in CHO-K1 cells upto 100 uM incubated for 24 hrs in absence of rat liver S9 fraction by micronucleus test; type: toxicity, cell-based, Cricetulus griseus; settings: chinese hamster, cho-k1, 24 h
[15] = Metabolic stability in human liver microsomes assessed as intrinsic clearance […] at 1 uM measured upto 60 mins by LC-MS/MS analysis; type: ADME, Microsome; settings: 1 h
How it was run: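 Pooled human liver microsomes at 0.5 mg/mL in 100 mM KPO4 pH 7.4, compound at 1 μM final. Started with 1 mM NADPH; sampled at 0, 5, 10, 20, 40 and 60 min. Quenched with cold acetonitrile plus internal standard; parent remaining measured by LC–MS/MS. Intrinsic clearance calculated by the Obach approach with literature scaling factors.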

MCF7 [16] = assay: Cytotoxicity against human MCF7 cells assessed as reduction in cell growth upto 100 uM incubated for 72 hrs in absence of fetal bovine serum by MTS assay; type: toxicity, cell-based; settings: mcf7, 72 h
[17] = target: T1, Voltage-gated inwardly rectifying potassium channel KCNH2; assay: Inhibition of hERG channel expressed in HEK293 cells at -40 mV holding potential by whole-cell voltage clamp method; type: toxicity, cell-based
HepG2 [18] = assay: Cytotoxicity against human HepG2 cells assessed as reduction in cell growth upto 100 uM incubated for 72 hrs by MTS assay; type: toxicity, cell-based; settings: hepg2, 72 h
HepG2 [19] = assay: Cytotoxicity against human HepG2 cells assessed as reduction in cell growth upto 100 uM incubated for 72 hrs in absence of fetal bovine serum by MTS assay; type: toxicity, cell-based; settings: hepg2, 72 h
MCF7 [20] = assay: Cytotoxicity against human MCF7 cells assessed as reduction in cell growth upto 100 uM incubated for 72 hrs by MTS assay; type: toxicity, cell-based; settings: mcf7, 72 h
HepG2 [21] = assay: Mitotoxicity in human HepG2 cells upto 1000 uM incubated for 24 hrs by glu/gal assay; type: toxicity, cell-based; settings: hepg2, 24 h
Acinetobacter baumannii [22] = assay: Antibacterial activity against clinical isolate Acinetobacter baumannii assessed as bacterial growth inhibition at 32 ug/ml by CLSI based broth microdilution method relative to control; type: functional
Acinetobacter baumannii [23] = assay: Antibacterial activity against non multi-drug resistant Acinetobacter baumannii assessed as bacterial growth inhibition at 8 ug/ml by CLSI based broth microdilution method relative to control; type: functional; design: scale not given: the % may be the effect or the level left; settings: dose 8 µg/ml
How it was run: (§1)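 Panel of 100 A. baumannii strains of diverse geographic origin, 50 MDR and 50 non-MDR. Tested at a contract lab by broth microdilution following CLSI guidelines. Read-out is the percentage of strains inhibited at each concentration.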

Acinetobacter baumannii [24] = assay: Antibacterial activity against multi-drug resistant Acinetobacter baumannii assessed as bacterial growth inhibition at 8 ug/ml by CLSI based broth microdilution method relative to control; type: functional; design: scale not given: the % may be the effect or the level left; settings: dose 8 µg/ml; how it was run: as §1
Acinetobacter baumannii [25] = assay: Antibacterial activity against multi-drug resistant Acinetobacter baumannii assessed as bacterial growth inhibition by CLSI based broth microdilution method; type: functional
DNA gyrase = DNA gyrase (Escherichia coli, UniProt P0AES4+P0AES6); assay: Inhibition of Escherichia coli DNA gyrase supercoiling; type: protein-complex assay
How it was run: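 E. coli gyrase supercoiling measured in a high-throughput plate assay from a commercial kit. Seven inhibitor concentrations; IC50 fitted from the curve, mean of three independent experiments.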

[26] = Thermodynamic solubility of compound in 100 mM PBS buffer at pH 7.4 incubated for 48 hrs under shaking condition by LC-MS/MS analysis; type: physicochemical; settings: read-out: Therm_solubility

T1 sequence (Q12809 whole entry): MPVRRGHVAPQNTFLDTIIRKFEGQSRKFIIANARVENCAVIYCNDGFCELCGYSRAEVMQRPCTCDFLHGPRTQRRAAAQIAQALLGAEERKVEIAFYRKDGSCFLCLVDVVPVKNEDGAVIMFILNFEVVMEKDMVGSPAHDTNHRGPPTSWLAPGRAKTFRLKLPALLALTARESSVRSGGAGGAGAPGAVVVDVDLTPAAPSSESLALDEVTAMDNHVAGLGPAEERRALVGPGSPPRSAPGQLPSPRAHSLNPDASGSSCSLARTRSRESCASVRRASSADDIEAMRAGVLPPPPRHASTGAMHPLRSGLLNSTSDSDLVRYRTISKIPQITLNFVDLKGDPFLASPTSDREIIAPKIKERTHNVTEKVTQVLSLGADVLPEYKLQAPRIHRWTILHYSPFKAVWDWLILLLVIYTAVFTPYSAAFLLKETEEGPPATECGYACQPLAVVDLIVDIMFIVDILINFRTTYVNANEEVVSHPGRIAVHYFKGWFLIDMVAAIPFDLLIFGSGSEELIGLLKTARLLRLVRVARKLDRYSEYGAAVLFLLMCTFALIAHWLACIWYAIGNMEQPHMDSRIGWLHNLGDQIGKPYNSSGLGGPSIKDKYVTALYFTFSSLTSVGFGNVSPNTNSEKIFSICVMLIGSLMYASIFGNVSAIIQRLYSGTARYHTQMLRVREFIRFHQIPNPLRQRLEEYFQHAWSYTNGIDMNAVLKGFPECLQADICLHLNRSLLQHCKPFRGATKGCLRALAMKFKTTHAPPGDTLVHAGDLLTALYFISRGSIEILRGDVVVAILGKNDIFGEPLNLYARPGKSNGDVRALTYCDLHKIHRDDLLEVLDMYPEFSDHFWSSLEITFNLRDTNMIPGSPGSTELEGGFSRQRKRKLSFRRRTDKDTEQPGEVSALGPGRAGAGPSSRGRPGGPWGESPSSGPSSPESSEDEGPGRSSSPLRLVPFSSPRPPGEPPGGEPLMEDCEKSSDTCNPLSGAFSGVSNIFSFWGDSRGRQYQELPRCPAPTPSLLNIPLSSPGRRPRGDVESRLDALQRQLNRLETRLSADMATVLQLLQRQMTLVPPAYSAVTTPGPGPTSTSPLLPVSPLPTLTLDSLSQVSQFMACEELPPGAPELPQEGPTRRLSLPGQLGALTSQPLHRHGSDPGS
Sequence of Topoisomerase IV (P0C1U9 whole entry): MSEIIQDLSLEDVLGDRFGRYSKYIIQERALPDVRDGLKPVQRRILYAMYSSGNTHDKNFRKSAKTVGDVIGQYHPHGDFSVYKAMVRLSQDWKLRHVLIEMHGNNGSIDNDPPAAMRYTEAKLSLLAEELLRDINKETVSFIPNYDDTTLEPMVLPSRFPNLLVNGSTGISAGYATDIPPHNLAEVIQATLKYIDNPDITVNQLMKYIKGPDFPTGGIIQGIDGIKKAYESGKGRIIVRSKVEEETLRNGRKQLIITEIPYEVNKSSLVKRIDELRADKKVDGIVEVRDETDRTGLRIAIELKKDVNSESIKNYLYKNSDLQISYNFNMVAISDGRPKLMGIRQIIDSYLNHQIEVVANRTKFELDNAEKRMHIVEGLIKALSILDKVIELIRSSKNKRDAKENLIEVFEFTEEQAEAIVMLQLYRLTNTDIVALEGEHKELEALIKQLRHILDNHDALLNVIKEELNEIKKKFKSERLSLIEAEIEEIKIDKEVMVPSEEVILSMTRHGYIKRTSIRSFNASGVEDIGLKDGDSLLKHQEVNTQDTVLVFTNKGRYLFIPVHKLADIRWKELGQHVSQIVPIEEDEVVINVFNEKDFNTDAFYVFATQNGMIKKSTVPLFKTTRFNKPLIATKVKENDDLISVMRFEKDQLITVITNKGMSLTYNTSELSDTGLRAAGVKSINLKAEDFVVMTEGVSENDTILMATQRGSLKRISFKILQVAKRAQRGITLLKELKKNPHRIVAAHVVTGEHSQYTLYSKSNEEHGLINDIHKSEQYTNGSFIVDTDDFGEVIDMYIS
Sequence of Topoisomerase IV (P0C1S7 whole entry): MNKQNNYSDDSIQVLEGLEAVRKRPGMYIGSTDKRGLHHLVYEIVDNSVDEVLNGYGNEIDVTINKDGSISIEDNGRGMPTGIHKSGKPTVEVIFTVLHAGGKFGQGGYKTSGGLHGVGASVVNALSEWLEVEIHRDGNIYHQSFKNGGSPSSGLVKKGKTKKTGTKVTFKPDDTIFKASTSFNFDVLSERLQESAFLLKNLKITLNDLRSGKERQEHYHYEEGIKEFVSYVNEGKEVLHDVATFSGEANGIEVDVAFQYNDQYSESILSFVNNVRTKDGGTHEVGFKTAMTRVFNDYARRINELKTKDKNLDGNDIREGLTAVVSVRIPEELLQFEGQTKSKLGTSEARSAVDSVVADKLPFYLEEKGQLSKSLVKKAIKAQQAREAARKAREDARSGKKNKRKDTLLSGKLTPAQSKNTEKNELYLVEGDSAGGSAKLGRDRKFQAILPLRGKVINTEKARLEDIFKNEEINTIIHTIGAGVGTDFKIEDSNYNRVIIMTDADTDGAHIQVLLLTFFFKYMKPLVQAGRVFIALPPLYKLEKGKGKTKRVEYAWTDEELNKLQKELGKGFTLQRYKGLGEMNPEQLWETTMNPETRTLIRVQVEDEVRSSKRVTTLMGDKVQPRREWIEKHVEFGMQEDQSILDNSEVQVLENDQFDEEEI
Sequence of Sodium channel protein type 5 subunit alpha (Q14524 whole entry): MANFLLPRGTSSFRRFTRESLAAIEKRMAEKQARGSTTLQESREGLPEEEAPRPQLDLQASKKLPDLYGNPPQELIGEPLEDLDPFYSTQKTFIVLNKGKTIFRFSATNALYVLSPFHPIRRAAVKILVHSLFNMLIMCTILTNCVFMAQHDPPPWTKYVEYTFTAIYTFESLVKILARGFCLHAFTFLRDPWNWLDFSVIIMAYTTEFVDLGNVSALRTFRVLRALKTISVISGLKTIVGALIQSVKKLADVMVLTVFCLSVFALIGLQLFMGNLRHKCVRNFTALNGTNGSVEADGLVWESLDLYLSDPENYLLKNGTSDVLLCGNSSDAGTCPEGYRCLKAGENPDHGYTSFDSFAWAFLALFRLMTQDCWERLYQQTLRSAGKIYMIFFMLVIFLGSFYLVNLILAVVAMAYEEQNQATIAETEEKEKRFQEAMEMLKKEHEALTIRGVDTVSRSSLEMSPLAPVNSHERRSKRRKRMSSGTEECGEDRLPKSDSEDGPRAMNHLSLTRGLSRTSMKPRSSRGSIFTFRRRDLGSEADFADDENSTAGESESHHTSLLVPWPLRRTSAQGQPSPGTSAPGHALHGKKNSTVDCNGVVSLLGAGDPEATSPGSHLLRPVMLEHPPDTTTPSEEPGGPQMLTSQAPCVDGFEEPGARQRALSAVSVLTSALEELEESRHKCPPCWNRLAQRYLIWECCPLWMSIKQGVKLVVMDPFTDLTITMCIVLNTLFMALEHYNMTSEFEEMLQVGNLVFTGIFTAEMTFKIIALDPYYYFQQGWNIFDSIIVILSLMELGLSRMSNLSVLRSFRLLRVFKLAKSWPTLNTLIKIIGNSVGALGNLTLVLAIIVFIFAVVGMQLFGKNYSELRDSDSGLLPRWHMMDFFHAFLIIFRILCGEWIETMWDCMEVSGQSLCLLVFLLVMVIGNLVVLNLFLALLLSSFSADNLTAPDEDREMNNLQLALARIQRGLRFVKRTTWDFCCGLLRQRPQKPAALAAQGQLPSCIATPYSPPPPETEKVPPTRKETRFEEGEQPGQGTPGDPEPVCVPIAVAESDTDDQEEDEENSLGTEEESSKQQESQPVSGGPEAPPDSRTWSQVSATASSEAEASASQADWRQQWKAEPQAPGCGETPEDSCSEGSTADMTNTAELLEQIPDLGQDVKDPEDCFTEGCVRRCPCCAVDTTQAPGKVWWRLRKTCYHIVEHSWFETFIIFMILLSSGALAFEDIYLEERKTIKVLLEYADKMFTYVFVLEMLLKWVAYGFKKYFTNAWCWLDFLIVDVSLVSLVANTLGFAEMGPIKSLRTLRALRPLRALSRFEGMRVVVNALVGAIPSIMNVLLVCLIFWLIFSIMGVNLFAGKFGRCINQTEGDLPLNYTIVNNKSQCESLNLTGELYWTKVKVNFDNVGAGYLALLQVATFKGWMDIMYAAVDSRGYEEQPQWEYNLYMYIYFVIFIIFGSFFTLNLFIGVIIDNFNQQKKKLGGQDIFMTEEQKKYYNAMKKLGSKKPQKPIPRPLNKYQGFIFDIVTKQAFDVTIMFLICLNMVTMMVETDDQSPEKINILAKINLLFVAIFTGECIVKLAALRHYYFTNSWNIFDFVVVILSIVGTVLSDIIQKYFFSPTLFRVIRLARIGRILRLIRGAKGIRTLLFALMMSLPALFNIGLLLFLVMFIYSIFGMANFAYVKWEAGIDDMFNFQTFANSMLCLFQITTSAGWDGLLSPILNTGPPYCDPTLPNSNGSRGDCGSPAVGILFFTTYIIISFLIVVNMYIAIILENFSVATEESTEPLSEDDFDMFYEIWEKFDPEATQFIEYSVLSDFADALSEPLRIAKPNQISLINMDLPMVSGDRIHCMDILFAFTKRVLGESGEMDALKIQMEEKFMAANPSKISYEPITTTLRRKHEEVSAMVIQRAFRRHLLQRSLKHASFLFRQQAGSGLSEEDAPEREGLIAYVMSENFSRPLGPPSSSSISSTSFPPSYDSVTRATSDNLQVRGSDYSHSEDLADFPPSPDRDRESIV

`Cc1[nH]c(C(=O)Nc2nc3c(N4CCOC[C@H]4C)cc(C(=O)O)cc3s2)c(Cl)c1Cl` showed a fraction unbound at 4 h, 5 µM [1] of 0.011.

In the case of `Cc1[nH]c(C(=O)Nc2nc3c(N4C[C@H]5CC[C@@H](C4)O5)cc(C(=O)O)cc3s2)c(Cl)c1Cl`, the MIC (Enterobacter cloacae) is reported as 16 mg/L (≈ 33.2 µM).

With COLISTIN the inhibition (Acinetobacter baumannii [2]) was “Active”.

In the case of `Cc1[nH]c(C(=O)Nc2nc3c(N4CC[C@H](N)C4)cc(C(=O)O)cc3s2)c(Cl)c1Cl`, the IC50 [3] is reported as less than 0.1 µM, the Activity (Enterobacter cloacae) is reported as “inactive” and the Activity (Pseudomonas aeruginosa) is reported as “inactive”. For the same molecule, the Activity (Escherichia coli) was “inactive” and the Activity (Acinetobacter baumannii [4]) was “inactive”.

In the case of `Cc1[nH]c(C(=O)Nc2nc3c(N4CCOC4=O)cc(C(=O)O)cc3s2)c(Cl)c1Cl`, the IC50 [3] is reported as 0.12 µM.

For `Cc1[nH]c(C(=O)Nc2nc3c(N4CCOCC4)cc(C(=O)O)cc3s2)cc1Cl`, the Activity (Enterococcus faecium) was “Active”, the Activity (Enterococcus faecalis) was “Active” and the Activity (Staphylococcus aureus [5]) was “Active”. The Activity (Staphylococcus aureus [6]) was “Active” and the Activity (Staphylococcus aureus [7]) was “Active”.

For `COCCCNc1cc(C(=O)O)cc2sc(NC(=O)c3[nH]c(C)c(Cl)c3Cl)nc12.N`, the MIC (Enterococcus faecium) was less than 0.0312 mg/L and the MIC (Enterococcus faecalis) was less than 0.0312 mg/L.

With `Cc1[nH]c(C(=O)Nc2nc3c(N4CCNCC4)cc(C(=O)O)cc3s2)c(Cl)c1Cl` the Activity (Enterobacter cloacae) was “inactive”, the Activity (Pseudomonas aeruginosa) was “inactive” and the Activity (Escherichia coli) was “inactive”. For the same molecule, the Activity (Klebsiella pneumoniae) was “inactive” and the Activity (Acinetobacter baumannii [4]) was “inactive”.

With `Cc1[nH]c(C(=O)Nc2nc3c(CN4CCOCC4)cc(C(=O)O)cc3s2)c(Cl)c1Cl` the IC50 [3] was 0.12 µM, the Activity (Enterobacter cloacae) was “inactive” and the Activity (Pseudomonas aeruginosa) was “inactive”. For the same molecule, the Activity (Escherichia coli) was “inactive”, the Activity (Klebsiella pneumoniae) was “inactive” and the Activity (Acinetobacter baumannii [4]) was “inactive”.

In the case of `Cc1[nH]c(C(=O)Nc2nc3c(N4CC[C@H](N(C)C)C4)cc(C(=O)O)cc3s2)c(Cl)c1Cl`, the IC50 [3] is reported as 0.12 µM, the Activity (Enterobacter cloacae) is reported as “inactive” and the Activity (Pseudomonas aeruginosa) is reported as “inactive”. For the same molecule, the Activity (Escherichia coli) was “inactive”, the Activity (Klebsiella pneumoniae) was “inactive” and the Activity (Acinetobacter baumannii [4]) was “inactive”.

Molecule `CO[C@@H]1[C@@H](OC(N)=O)[C@@H](O)[C@H](Oc2ccc3c(O)c(NC(=O)c4ccc(O)c(CC=C(C)C)c4)c(=O)oc3c2C)OC1(C)C` [NOVOBIOCIN] has an IC50 (Topoisomerase IV) of 13.3 µM, an IC50 [8] of 8.37 µM and an IC50 [9] of 9.46 µM.

In the case of `Cc1[nH]c(C(=O)Nc2nc3c(N4CCOCC4)cc(C(=O)O)cc3s2)c(Cl)c1Cl`, the Activity [10] is reported as “Non-Toxic”, the Activity [11] is reported as “Non-Toxic” and the “inhibition (INH)” value [12] is reported as “Not Active”. The “inhibition (INH)” value [13] was “Not Active”, the Activity [14] was “Non-Toxic” and the CLint [15] was 13 µL/min. The Activity (MCF7 [16]) was “Non-Toxic”, the “inhibition (INH)” value [17] was “Not Active” and the Activity (HepG2 [18]) was “Non-Toxic”. For the same molecule, the Activity (HepG2 [19]) was “Non-Toxic”, the Activity (MCF7 [20]) was “Non-Toxic” and the Activity (HepG2 [21]) was “Non-Toxic”.

`C[C@H]1c2cccc(O)c2C(=O)C2=C(O)[C@]3(O)C(=O)C(C(N)=O)=C(O)[C@@H](N(C)C)[C@@H]3[C@@H](O)[C@@H]21` [DOXYCYCLINE] gave an inhibition at 32 µg/mL (Acinetobacter baumannii [22]) of 100%.

`Cc1[nH]c(C(=O)Nc2nc3c(N4CCCC4)cc(C(=O)O)cc3s2)c(Cl)c1Cl` showed an IC50 [3] of less than 0.1 µM.

`CN(C)c1cc(NC(=O)CNC(C)(C)C)c(O)c2c1C[C@H]1C[C@H]3[C@H](N(C)C)C(O)=C(C(N)=O)C(=O)[C@@]3(O)C(O)=C1C2=O` [TIGECYCLINE] gave an Activity (Acinetobacter baumannii [23]) of 100%, an Activity (Acinetobacter baumannii [24]) of 100% and an MIC (Acinetobacter baumannii [25]) greater than 16 mg/L.

`Cc1[nH]c(C(=O)Nc2nc3c(N4CCOC[C@@H]4C)cc(C(=O)O)cc3s2)c(Cl)c1Cl` showed an IC50 (DNA gyrase) of 0.017 µM.

With `Cc1[nH]c(C(=O)Nc2nc3c(N4[C@@H]5CC[C@H]4COC5)cc(C(=O)O)cc3s2)c(Cl)c1Cl` the IC50 [3] was 0.14 µM and the solubility thermodynamic at 48 h [26] was 0.26 µM (≈ 0.125 µg/mL).

For `Cc1[nH]c(C(=O)Nc2nc3c(N4CCC(=S)CC4)cc(C(=O)O)cc3s2)c(Cl)c1Cl`, the IC50 [3] was less than 0.1 µM.

For `Cc1[nH]c(C(=O)Nc2nc3c(N4CCC(O)CC4)cc(C(=O)O)cc3s2)c(Cl)c1Cl`, the Activity (Enterobacter cloacae) was “inactive”, the Activity (Pseudomonas aeruginosa) was “inactive” and the Activity (Escherichia coli) was “inactive”. The Activity (Acinetobacter baumannii [4]) was “inactive”.
